# Reference: ChEMBL document CHEMBL4513216, “Probing the Open Global Health Chemical Diversity Library for Multistage-Active Starting Points for Next-Generation Antimalarials” (ACS Infect Dis, 2020)
# Test: Toxicity liver stage against HepG2, at 10uM
# Assay type: cell-based
# Set-up: test concentration 10 uM, cell line HepG2-A16-CD81EGFP
# Details: human, HepG2-A16-CD81EGFP cells; read-out: INHIBITION
# How it was run: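 Uninfected HepG2-A16-CD81EGFP cells, 3 × 10^3 per well, 1536-well, plated on prespotted compound at 10 μM final, parasite-free screening media added to match infected plates; puromycin 10 μM positive, DMSO 0.5% negative; run in parallel with 48 h PbLuc assay at 37 °C, 5% CO2; viability by CellTiter-Glo luminescence, normalized to controls.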
row,Structure (SMILES),cytotoxicity at 10 µM [%]
1,Cc1ccc(CNC2(Cc3cc(CC(C)C)on3)COC2)o1,-2.07
2,F[C@@H]1CN(CC2CC2)C[C@@H]1OCc1nc2ccccc2[nH]1,-1.34
3,CS(=O)(=O)N1CCN2C(=O)N(C3CCOCC3)C[C@H]2C1,5.76
4,CC(=O)N[C@H]1C[C@@H](c2nc(-c3ccc4c(c3)OCO4)no2)N(C)C1,-2.92
5,O=C(COc1ccccc1F)NCC(O)(c1ccccc1)C1CC1 (stereo unspecified),-3.68
6,COCC(=O)N1CCC2(CCC(C(=O)N3CCCC3)O2)CC1 (stereo unspecified),-1.63
7,Cc1cccc(CN2CCC3(CCN(c4ncccn4)C3)C2=O)c1 (stereo unspecified),1.44
8,CN(C)CCN1CCC2(CCN(C(=O)c3cccnc3)CC2)C1=O,2.61
9,COCC(=O)N1CC[C@@H]2O[C@@H](COCC3CCOCC3)CC[C@@H]21,0.718
10,O=C(Cc1ccsc1)NC1CCc2c(ccc(=O)n2CC2CC2)C1 (stereo unspecified),8.88
11,O=C(c1ccnnc1)N1CCCn2nnc(COCC3CC3)c2C1,7.95
12,COCCN1Cc2ccnn2CC(COCc2cccnc2)C1 (stereo unspecified),-131
13,CNC(=O)c1cc2c(nc1NCC(C)C)CCN(S(=O)(=O)N(C)C)CC2,-151
14,CCCS(=O)(=O)N1CCC2(CC(C(=O)NCc3cccnc3)=NO2)C1 (stereo unspecified),-4.51
15,COCC(=O)N1CCC2(CC(C(=O)NCc3cccnc3)=NO2)C1 (stereo unspecified),-1.34
16,Fc1cccc(N2CCOC3(CCCN(c4nncs4)C3)C2)c1 (stereo unspecified),4
17,O=c1ccc(-c2ccccc2F)nn1CN1CCCCCC1,5.76
18,COc1ccc(-c2n[nH]cc2C2SCC(=O)Nc3[nH]ncc32)cc1 (stereo unspecified),-1.33
19,CCN1C(=O)C2(CCOCC2)c2cc(NC(=O)c3ccco3)ccc21,-10.3
20,Cc1c(CCC(=O)Nc2ccc(Cl)cn2)cnn1C,0.678
21,O=C(NCc1cccs1)c1[nH]nc2c1CS(=O)(=O)CC2,1.41
22,CCn1nccc1CNC(=O)C1CC1,-12.2
23,COc1ccc(-c2cc3cccn(CC(=O)N4CCOCC4)c-3n2)cc1,-7.26

row,Structure (SMILES),cytotoxicity at 10 µM [%]
1,Cc1cccc(C(=O)N2CCCC(Cc3cncc4ccccc34)C2)n1 (stereo unspecified),-19
2,O=C(CCC1CCCO1)N1CCc2nc(-c3cnccn3)nc(O)c2C1 (stereo unspecified),-20.3
3,N#CCCCS(=O)(=O)NC(=O)c1cccc(Cl)c1F,-2.8
4,CC(SCCNS(=O)(=O)c1cnn(C)c1)c1cccc(F)c1 (stereo unspecified),17.3
5,CC(C)c1ccc(OCCC(=O)NCCC(=O)N(C)C)cc1,-4.37
6,Cc1c(NC(=O)N(C)CCO)cccc1OC1CCCC1,-0.172
7,Cc1cc(NC(=O)Cn2ccc(=O)c3ccccc32)[nH]n1,-146
8,CC(C)C1CCCN1C(=O)Nc1ccc(=O)n(C)c1 (stereo unspecified),0.581
9,CNS(=O)(=O)c1ccccc1N1CCN(C(C)C(N)=O)CC1 (stereo unspecified),4.87
10,COCCC1(CNC(=O)Nc2ccc(-n3nccn3)cc2)CCC1,-2.99
11,N#Cc1csc(CNCCOc2ncccc2Cl)c1,8.01
12,O=C(NCC(F)(F)F)c1nnn(-c2ccccc2)c1C(F)(F)F,4.39
13,Cn1ncc(C(=O)OCC2CC(=O)N(c3ccccc3)C2)c1C(F)F (stereo unspecified),1.93
14,Cc1cc(CN(C)C(=O)NCc2ccccn2)no1,1.62
15,O=C(NCc1cc(Cl)ccn1)NCc1ccco1,8.5
16,COc1ccc(F)cc1C(=O)Nc1nnc(C)s1,11.1
17,COc1cc(Cl)c(NCc2c(C)noc2C)cc1OC,8.77
18,Cc1nc(CNC(=O)NC2CCCN(c3ncccn3)C2)cs1 (stereo unspecified),-140
19,CCC(=O)Nc1ccc2c(ccn2CCOC)c1,3.54
20,COCCn1ccc(NC(=O)Nc2ccccc2)n1,-0.0425
21,COCc1csc(NC(=O)NCc2ncccc2C)n1,-2.6
22,O[C@@H]1CCN(c2ccc3c(Cl)ccnc3c2F)C1,2.12
23,O=C(NCc1ccncc1)N1CCSCC1c1ccc(Cl)cc1 (stereo unspecified),1.6

row,Structure (SMILES),cytotoxicity at 10 µM [%]
1,CSc1ccc(NC(=O)NCC(O)C2CC2)cc1F (stereo unspecified),6.32
2,O=C(NCCc1cccs1)N1CCC[C@H]1CO,10.3
3,CC(C)NS(=O)(=O)c1ccccc1CNCc1cccc(O)c1,-7.19
4,CCC(c1ccccc1)N1CCN(C(=O)c2cc(C(N)=O)c[nH]2)CC1 (stereo unspecified),2.96
5,CSc1ccc(CNc2ccccc2CN2CCC(O)CC2)cc1,-4.75
6,CCOc1cc(C(=O)N(C)C)ccc1NC(=O)c1ccsc1,-0.587
7,CC(C)n1cc2cc(NC(=O)CCS(C)(=O)=O)ccc2n1,-141
8,Cc1cc(N(Cc2ccon2)S(C)(=O)=O)ccc1Br,4.51
9,O=C(COc1ccccc1)N1CCCC1c1ccc[nH]1 (stereo unspecified),-0.575
10,COc1ccc(C(=O)CCc2nc(C3CC3)no2)cc1,-2.31
11,CCCc1cc(NC(=O)c2cc(N3CCNC3=O)c(F)cc2F)n[nH]1,12.3
12,COc1cc(C)c(NC(=O)CCn2cccc2)cc1OC,1.61
13,CC(C)Cn1cc(NC(=O)N2CCOC(c3ccccc3)C2)cn1 (stereo unspecified),7.59
14,Cc1cc(C(=O)NCCN2CCCCC2)nn1C(C)(C)C,-3
15,N#Cc1ccc(F)cc1Cn1cnc(C2CCC2)cc1=O,15.4
16,CC(C)n1ncc2c1NC(=O)C(C#N)C21CCCC1 (stereo unspecified),-4.1
17,NC(=O)CN(C(=O)Cc1cccc(C(F)(F)F)c1)C1CCCC1,3.71
18,CN(Cc1ccccn1)C(=O)CC1CCOc2ccccc21 (stereo unspecified),11.6
19,CCNC(=O)NC(=O)CNc1cccc(C(=O)c2ccccc2)c1,3.18
20,CCC(C)CNc1ccc2oc(COC)nc2c1 (stereo unspecified),-22.4
21,O=C(NCc1nnc2n1CCC2)N(Cc1ccco1)C1CC1,-6.11
22,COCCn1nc(C(=O)N2CCCC2c2cccc(F)c2)ccc1=O (stereo unspecified),-5.5
23,Cc1cn(CC(=O)NC2CCN(C(=O)C3CC3)CC2)c2ccccc12,-3.57

row,Structure (SMILES),cytotoxicity at 10 µM [%]
1,CCCS(=O)(=O)N1Cc2nccn2CC(Cn2cncn2)C1 (stereo unspecified),-0.158
2,Cn1ccc(-c2cc(C(=O)N3CCC(C(N)=O)CC3)c3ccccn23)n1,-105
3,CC(C)Oc1cccc(-c2nc3c([nH]2)CCCNC3=O)c1,27.3
4,COc1ccc2c(c1)OCC(C(=O)NCc1nc3c(s1)CCCC3)C2 (stereo unspecified),-4.29
5,CN(Cc1cnccn1)C(=O)[C@@]12CNC[C@@H]1CN(Cc1ccccc1)C2,-2.59
6,CS(=O)(=O)N1CCc2[nH]cnc2C12CCN(C1CCOCC1)CC2,-4.52
7,CCOC(=O)CC1CCCCN1C(=O)c1cccc2ccnn12 (stereo unspecified),-105
8,Cc1[nH]c2c(F)cccc2c1CC(=O)NCCCNc1cccnc1,1.56
9,CCC(CC)n1nc(C)cc1NC(=O)CC1CCOCC1,-2.17
10,CO[C@H]1CN(C(=O)c2ccc(-c3ccccc3)[nH]2)CC[C@H]1N,3.64
11,Cc1nc[nH]c1CN1CCN(C(=O)CN2CCCC2)[C@H]2CS(=O)(=O)C[C@H]21,-7.21
12,CCn1nc(C)c(CCNC(=O)C2CCCN(C3CCCC3)C2)c1C (stereo unspecified),-9.34
13,COCC(=O)N1C[C@@H](CN2CCCN(C)CC2)[C@@H](CO)C1,-3.85
14,CCN1CCC(CNC(=O)C(c2ccccc2F)N(C)C)(N(C)C)CC1 (stereo unspecified),-1.7
15,O=S(=O)(N1CCOCC1)N1CCOC(CCc2ccccc2)C1 (stereo unspecified),-2.55
16,COc1cc(N(C)CCC(O)c2ccccc2)ncn1 (stereo unspecified),-139
17,CCn1c(C)nnc1SCCNc1nc(C)ncc1S(C)(=O)=O,-4.19
18,Cn1ccnc1CN(CCO)C(=O)c1cnc2ccccc2c1,1.39
19,CCn1nc(C)c(NC(=O)CN(C)C(C)c2ccon2)c1C (stereo unspecified),-147
20,COc1ccnc(CN2CCC(O)(c3ccc(C)cn3)CC2)c1OC,-138
21,OC1(c2cn(C3CCN(C4CCSC4)CC3)nn2)CCCC1 (stereo unspecified),2.13
22,CCN1CC(C(=O)NCCOc2ccc3c(c2)OCO3)CC1=O (stereo unspecified),-2.34
23,Cc1cc(NC(=O)CN2CCCC(Cn3nc(C)nc3C)C2)n(C)n1 (stereo unspecified),-9.54

row,Structure (SMILES),cytotoxicity at 10 µM [%]
1,CC(C)Cc1noc(CN2CCN(c3nccs3)CC2)n1,0.607
2,CC(Cn1cccn1)NCc1nc(-c2cccs2)no1 (stereo unspecified),-8.7
3,Cc1cccc(-c2noc(CN3CCCC3Cn3cccn3)n2)c1 (stereo unspecified),1.68
4,CNc1cc2c(nn1)CCN(C(=O)c1ccc(-n3nccc3C)cc1)C2,-5.44
5,CC1CCCN(Cc2c(C3CC3)n(CC(=O)N(C)C)c3ncccc23)C1 (stereo unspecified),4.04
6,COCC1CC2(CCN(Cc3ccc(C)o3)CC2)CN1C(C)C (stereo unspecified),-2.42
7,CNC(=O)c1cc2c(nc1N(C)C)CCN(S(=O)(=O)CC(C)C)CC2,-3.85
8,O=C(NCC1CC1)[C@@H]1CCO[C@@H]2CCN(Cc3ccco3)C[C@H]21,-4.93
9,CCN1CCC2(CN(C(C)=O)CC23CCN(CC2CC2)CC3)C1=O (stereo unspecified),3.94
10,COCCN1CCC2(CC1)CN(C(=O)c1cccs1)CCO2,-14.1
11,O=C(c1cc[nH]n1)N1CC[C@@H]2CN(Cc3ccccc3)S(=O)(=O)[C@@H]2CC1,4.35
12,O=C(C1CCOC1)N1C[C@H]2CN(Cc3ccncc3)C(=O)[C@H]2C1 (stereo partly specified),-105
13,CCOCC(=O)N1CC[C@H]2OCC[C@@]2(COc2ncccc2F)C1,-152
14,Cc1cccc(CN2CCCn3c(nnc3Cn3cccn3)C2)n1,-0.124
15,c1ccc(OCc2n[nH]c3c2CN(CC2CC2)C3)nc1,7.49
16,CC(C)C(=O)N1CC[C@H]2N(C)CC[C@@]2(C(=O)Nc2cccnc2)CC1,-121
17,Cc1ccc2c(c1)C1(CCNCC1)CC2NC(C)C (stereo unspecified),-9.73
18,CCC(=O)Nc1cccc(OCC(=O)N[C@@H]2C[C@@H]3CC[C@H]2C3)c1,-1.03
19,O=C(c1c[nH]c(=O)c(Cl)c1)N1C[C@H]2CC[C@@H](C1)N(CC1CCC1)C2,-153
